# Most compounds without a hit are left out; they make up all but 0.79% or so of the library.
# hIAP act = human IAP activators, primary screen, biochemical, luminescence, uHTS; AID 2524, 2010; purified human IAP, CDP-Star luminescence, 30 min; active compounds read high; 1 = vehicle-only enzyme, 0 = enzyme-free background; 330,000 tested, 0.16% active; activation factor at 10 µM;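 active = activation factor of the enzyme at least 2-fold when tested at 20 µM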
# Target sequence (P09923 whole entry, looked up): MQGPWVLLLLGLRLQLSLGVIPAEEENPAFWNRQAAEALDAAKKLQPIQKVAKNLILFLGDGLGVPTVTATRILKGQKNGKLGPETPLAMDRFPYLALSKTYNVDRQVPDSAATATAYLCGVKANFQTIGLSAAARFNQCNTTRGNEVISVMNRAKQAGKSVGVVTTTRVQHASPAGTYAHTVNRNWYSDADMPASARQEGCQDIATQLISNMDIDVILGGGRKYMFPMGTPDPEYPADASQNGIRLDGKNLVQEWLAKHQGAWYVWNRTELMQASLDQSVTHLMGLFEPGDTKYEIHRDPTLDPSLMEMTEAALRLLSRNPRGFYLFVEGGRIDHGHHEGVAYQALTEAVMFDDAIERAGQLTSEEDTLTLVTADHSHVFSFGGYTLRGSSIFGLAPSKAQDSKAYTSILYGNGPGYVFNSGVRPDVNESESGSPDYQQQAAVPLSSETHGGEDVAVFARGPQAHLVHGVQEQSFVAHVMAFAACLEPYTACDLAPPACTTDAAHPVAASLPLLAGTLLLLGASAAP
# mIAP inh = inhibitors of mouse IAP, primary screen, biochemical, luminescence, uHTS. intestinal alkaline phosphatase [Mus musculus]. purified mouse IAP, CDP-Star luminescence, 30 min. inhibition, % at 10 µM. 330,000 tested, 0.2% active. AID 2806, 2010;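 active = inhibition of at least 40% at 10 µM in the primary screen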;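 also: plate controls were DMSO with enzyme for no effect and no enzyme wells for full effect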
# bIAP act = bovine intestinal alkaline phosphatase activators, primary screen, biochemical, bovine IAP, CDP-star luminescence; purified bovine IAP, 30 min; active compounds read high; fold of DMSO-control signal, blank-subtracted; activation factor at 20 µM; alkaline phosphatase, intestinal [Bos taurus]; 200,000 tested, 0.17% active;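 active = activation factor of 2 or more at 20 µM, a signal rise over negative controls twice the positive control's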
# bIAP inh = bovine intestinal alkaline phosphatase inhibitors, primary screen, selectivity assay for TNAP inhibitor project, biochemical, bovine IAP, CDP-star luminescence; alkaline phosphatase, intestinal [Bos taurus]; purified bovine IAP, 30 min; inhibition, % at 20 µM; 190,000 tested, under 10 active;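 active = over 50% inhibition of intestinal alkaline phosphatase at 20 µM in the single-dose screen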
#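 Incubation: 30 min reaction at room temperature / Material: purified bovine intestinal alkaline phosphatase (IAP) enzyme / Input: enzyme at 1/65,000,000 dilution / Dosing: 20 µM single dose / Signal: CDP-star luminescence signal / Reagent: CDP-star chemiluminescent phosphatase substrate, 30 µM final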
# mIAP activ = activators of mouse IAP, primary screen, biochemical, luminescence, uHTS. activation factor at 10 µM. muIAP, CDP-Star luminescence, 30 min; active compounds read high; 1 = vehicle-only enzyme signal, 0 = enzyme-free wells. 330,000 tested, 0.24% active. intestinal alkaline phosphatase [Mus musculus];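 active = activation factor of at least 2 at 20 µM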
#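 Assay system: mouse IAP enzyme; Reagent: CDP-Star chemiluminescent phosphatase substrate; Compound: DMSO-dissolved test compounds; Incubation: 30 min, room temperature; Technique: luminescence from enzymatic CDP-Star hydrolysis; Controls: DMSO-only wells and no-enzyme negative control.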
# hIAP inh = human IAP inhibitors, primary screen, biochemical, luminescence, uHTS; inhibition, % at 10 µM; 330,000 tested, 0.12% active; Intestinal-type alkaline phosphatase (Homo sapiens), P09923; purified IAP, CDP-Star luminescence, 30 min; AID 2544, 2010;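 active = inhibition reaching a set limit with compound at 10 µM in the primary screen, cut at about 35% in these data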;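 also: plate controls were DMSO wells with enzyme for no effect and no-enzyme buffer wells for full effect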
# hIAP act conf = human IAP activators, confirmation, biochemical, luminescence, single concentration, uHTS hits; activation (%Activity, negative = activation), % at 8.3 µM; 880 tested, 10% active; shares compounds with hIAP act; purified IAP, CDP-Star luminescence, 30 min; active compounds read low;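 active = at least twofold enzyme activation in any of six single-dose repeats, which the averaged readout prints as negative percent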
# An asterisk follows results filed as active; · = no result shown; ! = not confirmed by another sample.
SMILES,hIAP act,mIAP inh,bIAP act,bIAP inh,mIAP activ,hIAP inh,hIAP act conf
COc1cccc(CN2CCCC(C(=O)N3CCCCC3)C2)c1 (stereo not given),0.962,0.8,·,·,0.992,3.8,·
COc1ccc(/C=C/CN2CCC(n3nccc3NC(=O)C3CCCC3)CC2)cc1,2.09*,-45.1,·,·,1.45,-109.4,5.8
Cc1nc2c3ccccc3nc(NNC(=O)CCC(=O)NCCC(C)C)n2n1,2.11*,13.6,1.1,-9.7,0.864,-111.3,-64.4*
CCc1cc2ccc(C)cc2nc1SCC(=O)N1CCN(C(=O)c2ccco2)CC1,2.05*,9.2,0.9,5.8,0.908,-105.4,-36.5
CC1COC(c2cccn2Cc2ccccc2Cl)=N1 (stereo not given),0.864,0.6,1,1.8,0.994,13.6,·
CCOC(=O)C1CNc2cc(S(=O)(=O)CC)ccc2O1 (stereo not given),1.06,-8.9,1,1.1,1.09,-6.1,·
CC(=O)c1cccc(NS(=O)(=O)c2ccc(C(=O)Nc3ccccc3)cc2)c1,0.701,-9.6,·,·,1.1,29.9,·
Cc1ccc(NC2CCCN(C(=O)c3ccoc3)C2)cc1C (stereo not given),1.2,-7.3,·,·,1.07,-20.3,·
COc1cccc(CN(C(=O)c2cnccn2)C(C(=O)NC2CCCCC2)c2cc(OC)c(OC)c(OC)c2)c1 (stereo not given),0.897,9.5,·,·,0.905,10.3,·
CSCCC(NS(=O)(=O)c1ccccc1F)C(=O)N1CCCCCC1 (stereo not given),1.2,-5.4,·,·,1.05,-19.5,·
COC(=O)CN1C(=O)C(O)(CC(=O)c2ccc(C)cc2)c2ccccc21 (stereo not given),0.629,1.6,0.9,13.9,0.984,37.1*,45.9
CN(C)c1ccc(N=Nc2ccccc2C(=O)OCC(=O)NCC2CCCCC2)cc1,1.04,29.4,1.1,-5.2,0.706,-4.0,·
OC(c1ccccc1)c1nc2ccccc2[nH]1 (stereo not given),0.899,-1.1,·,·,1.01,10.1,·
Cc1cccc(SCc2noc(C(=O)NCC3CCCO3)c2C(=O)O)c1 (stereo not given),0.649,4.3,1,-2.2,0.957,35.1*,-212.7*
COc1ccc(NC(=O)/C(C#N)=C\c2cc(C)n(-c3ccc4c(c3)OCO4)c2C)cc1,2.08*,14.3,0.9,9.4,0.857,-108.3,-56.3
O=C(Nc1nc(-c2cccs2)c(-c2cccs2)s1)C1CCCC1,·,·,1.1,-7.7,·,·,·
Cc1cc(NS(=O)(=O)c2ccc(NC(=O)C(C(C)C)N3C(=O)c4ccccc4C3=O)cc2)nc(C)n1 (stereo not given),0.612,-0.8,1,-3.1,1.01,38.8*,-41.3
CCN1C(=O)/C(=C/C=C2/SCCN2C)SC1=S,0.908,48.3*,0.9,13.3,0.517,9.2,·
CC1CCC2(CC1)NC(=O)N(CC(=O)c1cn(CCC#N)c3ccccc13)C2=O (stereo not given),1.05,-7.4,·,·,1.07,-4.6,·
O=C1Nc2ccc(Br)cc2C12NNc1ccccc1O2 (stereo not given),4.98*,34.3,0.5,·,0.657,-398.3,35.0
CC[n+]1ccccc1/C=C1\Sc2ccc(C)cc2N1C,1.09,8.8,·,·,0.912,-9.3,·
c1ccc(CN(CC2=NCCN2)c2ccccc2)cc1,0.984,-4.9,337*!,-1.8,1.13,19.2,-46.7
CCOC(=O)C1(Cc2cccc(Cl)c2)CCCN(C(=O)c2cnn(CC)c2)C1 (stereo not given),1.12,-2.1,·,·,1.02,-11.9,·
COc1ccc(OC)c(NC(=S)NCc2cccnc2)c1,1.04,-10.0,0.9,13.9,1.1,-4.4,·
COc1cccc(C2c3c(-c4ccccc4O)n[nH]c3C(=O)N2Cc2ccco2)c1 (stereo not given),2.1*,2.5,·,·,0.975,-110.3,4.2
Cc1cnc(NCCc2ccccc2)s1,1.06,9.6,·,·,0.904,-5.9,·

# Compound activity: PubChem BioAssay, Sanford-Burnham Center for Chemical Genomics
